The source made the active and inactive calls.
Key:
Assay type in all cases: functional, organism-based
Aspergillus fumigatus = assay: Antifungal activity against Aspergillus fumigatus ATCC 26934 at 0.98 to 250 ug/mL by NCCLS broth microdilution method
Method in brief: (§1)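 MIC by broth microdilution per NCCLS M27-A3/M38-A2 in RPMI-1640 buffered to pH 7.0 with MOPS. Twofold dilutions from 250–0.98 µg/mL, final DMSO ≤1%. Inoculum 1–5 × 10³ CFU/mL. Incubated in a moist dark chamber, 30 °C for Aspergillus and 28–30 °C for dermatophytes. Read visually when control growth allowed. Endpoint is the lowest concentration giving total inhibition of visible growth (MIC100).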

[1] = system: Trichophyton mentagrophytes; assay: Antifungal activity against Trichophyton mentagrophytes ATCC 9972 at 0.98 to 250 ug/mL by NCCLS broth microdilution method; method in brief: as §1
Trichophyton rubrum = assay: Antifungal activity against Trichophyton rubrum CCC 110 at 0.98 to 250 ug/mL by NCCLS broth microdilution method; method in brief: as §1
Aspergillus flavus = assay: Antifungal activity against Aspergillus flavus ATCC 9170 at 0.98 to 250 ug/mL by NCCLS broth microdilution method; method in brief: as §1
Nannizzia gypsea = assay: Antifungal activity against Microsporum gypseum CCC 115 at 0.98 to 250 ug/mL by NCCLS broth microdilution method; method in brief: as §1
Cryptococcus neoformans = assay: Antifungal activity against Cryptococcus neoformans ATCC 32264 at 0.98 to 250 ug/mL after 48 hrs by NCCLS broth microdilution method
Method in brief: (§2)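 Yeast MIC by NCCLS M27-A3 broth microdilution in RPMI-1640 buffered to pH 7.0 with MOPS. Twofold dilutions of 250–0.98 µg/mL, final DMSO ≤1%. Inoculum 1–5 × 10³ CFU/mL. Incubated at 30 °C in a moist dark chamber. Read visually at 48 h. MIC100 is the lowest concentration with no visible growth versus drug-free control.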

Candida albicans = assay: Antifungal activity against Candida albicans ATCC 10231 at 0.98 to 250 ug/mL after 48 hrs by NCCLS broth microdilution method; method in brief: as §2
Aspergillus niger = assay: Antifungal activity against Aspergillus niger ATCC 9029 at 0.98 to 250 ug/mL by NCCLS broth microdilution method; method in brief: as §1
Candida tropicalis = assay: Antifungal activity against Candida tropicalis at 0.98 to 250 ug/mL after 48 hrs by NCCLS broth microdilution method; method in brief: as §2

Measured: Activity

COc1nc(NCCO)nc(Nc2ccccc2)c1N=O
inactive: Aspergillus fumigatus | [1] | Trichophyton rubrum | Aspergillus flavus | Nannizzia gypsea | Cryptococcus neoformans | Candida albicans | Aspergillus niger | Candida tropicalis

CCCCNc1nc(N)nc(Nc2ccccc2)c1N=O
inactive: Aspergillus fumigatus | [1] | Trichophyton rubrum | Aspergillus flavus | Nannizzia gypsea | Cryptococcus neoformans | Candida albicans | Aspergillus niger | Candida tropicalis

CNc1nc(N)nc(NCc2ccccc2)c1N=O
inactive: Aspergillus fumigatus | [1] | Trichophyton rubrum | Aspergillus flavus | Nannizzia gypsea | Cryptococcus neoformans | Candida albicans | Aspergillus niger | Candida tropicalis

COc1nc(NCCOC(C)=O)nc(Nc2ccccc2)c1N=O
inactive: Aspergillus fumigatus | [1] | Trichophyton rubrum | Aspergillus flavus | Nannizzia gypsea | Cryptococcus neoformans | Candida albicans | Aspergillus niger | Candida tropicalis

Nc1nc(OCC2CCCCC2)c(N=O)c(OCC2CCCCC2)n1
inactive: Aspergillus fumigatus | [1] | Trichophyton rubrum | Aspergillus flavus | Nannizzia gypsea | Cryptococcus neoformans | Candida albicans | Aspergillus niger | Candida tropicalis

COc1nc(N)nc(NCCOCCO)c1N=O
inactive: Aspergillus fumigatus | [1] | Trichophyton rubrum | Aspergillus flavus | Nannizzia gypsea | Cryptococcus neoformans | Candida albicans | Aspergillus niger | Candida tropicalis

CCOC(=O)C(Cc1ccccc1)Nc1nc(N)nc(OC)c1N=O (centres undefined)
inactive: Aspergillus fumigatus | [1] | Trichophyton rubrum | Aspergillus flavus | Nannizzia gypsea | Cryptococcus neoformans | Candida albicans | Aspergillus niger | Candida tropicalis

Nc1nc(NC23CC4CC(CC(C4)C2)C3)c(N=O)c(=O)[nH]1
inactive: Aspergillus fumigatus | [1] | Trichophyton rubrum | Aspergillus flavus | Nannizzia gypsea | Cryptococcus neoformans | Candida albicans | Aspergillus niger | Candida tropicalis

CCOC(=O)[C@H](Cc1ccccc1)Nc1nc(N)nc(OCC2CCCCC2)c1N=O
inactive: Aspergillus fumigatus | [1] | Trichophyton rubrum | Aspergillus flavus | Nannizzia gypsea | Cryptococcus neoformans | Candida albicans | Aspergillus niger | Candida tropicalis

CCOC(=O)CCNc1nc(N)nc(OC)c1N=O
inactive: Aspergillus fumigatus | [1] | Trichophyton rubrum | Aspergillus flavus | Nannizzia gypsea | Cryptococcus neoformans | Candida albicans | Aspergillus niger | Candida tropicalis

C[C@@H]1Nc2nc(N)nc(OCC3CCCCC3)c2NC1=O
inactive: Aspergillus fumigatus | [1] | Trichophyton rubrum | Aspergillus flavus | Nannizzia gypsea | Cryptococcus neoformans | Candida albicans | Aspergillus niger | Candida tropicalis

COc1nc(N)nc2c1NC(=O)[C@H](Cc1ccccc1)N2
inactive: Aspergillus fumigatus | [1] | Trichophyton rubrum | Aspergillus flavus | Nannizzia gypsea | Cryptococcus neoformans | Candida albicans | Aspergillus niger | Candida tropicalis

COc1nc(N)nc2c1NC(=O)CCN2
inactive: Aspergillus fumigatus | [1] | Trichophyton rubrum | Aspergillus flavus | Nannizzia gypsea | Cryptococcus neoformans | Candida albicans | Aspergillus niger | Candida tropicalis

COc1nc(NCCOC(C)=O)nc(Nc2cccc(Cl)c2)c1N=O
inactive: Aspergillus fumigatus | [1] | Trichophyton rubrum | Aspergillus flavus | Nannizzia gypsea | Cryptococcus neoformans | Candida albicans | Aspergillus niger | Candida tropicalis

Nc1nc(NCc2ccccc2)c(N=O)c(NCc2ccccc2)n1
inactive: Aspergillus fumigatus | [1] | Trichophyton rubrum | Aspergillus flavus | Nannizzia gypsea | Cryptococcus neoformans | Candida albicans | Aspergillus niger | Candida tropicalis

CC(C)Nc1nc(N)nc(Nc2cccc(Cl)c2)c1N=O
inactive: Aspergillus fumigatus | [1] | Trichophyton rubrum | Aspergillus flavus | Nannizzia gypsea | Cryptococcus neoformans | Candida albicans | Aspergillus niger | Candida tropicalis

Nc1nc(NC(CO)C(=O)O)c(N=O)c(=O)[nH]1 (centres undefined)
inactive: Aspergillus fumigatus | [1] | Trichophyton rubrum | Aspergillus flavus | Nannizzia gypsea | Cryptococcus neoformans | Candida albicans | Aspergillus niger | Candida tropicalis

COc1nc(N)nc2c1nnn2C12CC3CC(CC(C3)C1)C2
inactive: Aspergillus fumigatus | [1] | Trichophyton rubrum | Aspergillus flavus | Nannizzia gypsea | Cryptococcus neoformans | Candida albicans | Aspergillus niger | Candida tropicalis

COc1nc(N)nc(NCCO)c1N=O
inactive: Aspergillus fumigatus | [1] | Trichophyton rubrum | Aspergillus flavus | Nannizzia gypsea | Cryptococcus neoformans | Candida albicans | Aspergillus niger | Candida tropicalis

CC(C)Nc1nc(N)nc(NCc2ccccc2)c1N=O
inactive: Aspergillus fumigatus | [1] | Trichophyton rubrum | Aspergillus flavus | Nannizzia gypsea | Cryptococcus neoformans | Candida albicans | Aspergillus niger | Candida tropicalis

COc1nc(N)nc(NC23CC4CC(CC(C4)C2)C3)c1N=O
inactive: Aspergillus fumigatus | [1] | Trichophyton rubrum | Aspergillus flavus | Nannizzia gypsea | Cryptococcus neoformans | Candida albicans | Aspergillus niger | Candida tropicalis
